In paper PMC7688577 (FASEB journal : official publication of the Federation of …, 2020):

Assays:
[1] = tested on: WT rhodopsin; experiment: Rhodopsin immunoblot of NIH3T3; type: cell-based, mouse; details: 10 μM MTX plus 100 nM BafA1, 24 h
Method in brief: (§1)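 Cells were seeded at 5 × 10⁵/well in 6-well plates for 17 h, then given fresh medium with test compound and inhibitor. Protein was measured by A280. Rhodopsin blots loaded 100 μg (P23H line) or 20 μg (WT line), run on 10% and 16% SDS-PAGE and transferred to nitrocellulose. Membranes were blocked 1 h in 5% BSA/PBS-0.05% Tween 20, probed with primary overnight at 4 °C and secondary 1 h at RT, with chemiluminescent detection.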

[2] = tested on: chymotrypsin-like proteasome activity; experiment: Proteasome activity assay; type: cell-based; details: NIH3T3(RHO^P23H/GFP) and NIH3T3(RHO^WT/GFP) cells, MTX 0.0195 to 10 μM, 24 h
Method in brief: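 Cells were seeded at 2500/well in 384-well plates and after 3 h treated for 24 h with test compound at 0.0195–10 μM final. Controls were 0.1% DMSO (100%) and 5 μM MG-132 for 8 h (0%). Proteasome-Glo reagent with Suc-LLVY-Glo substrate was added, shaken 2 min and held 24 min at RT. Luminescence gave chymotrypsin-like activity, normalized to the controls.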

[3] = tested on: Rho^P23H/+ mice; experiment: Immunoblot of LC3 and SQSTM1/p62 in retinae after IVI; type: in vivo, mouse; details: 25 pmol IVI at PND 15, 48 h after treatment
Method in brief: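 Rho^P23H/+ mice received a 25 pmol/eye intravitreal injection of test compound at PND 15, with PBS in the contralateral eye. Retinae were taken 48 h later, and 30 μg of lysate was immunoblotted for SQSTM1/p62 and LC3 with β-actin as loading control. Blotting used SDS-PAGE, nitrocellulose transfer, 1 h blocking in 5% BSA/PBS-0.05% Tween 20, primary antibody overnight at 4 °C, secondary 1 h at RT, and chemiluminescent detection.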

[4] = tested on: Rho^P23H/+ mice; experiment: Retinal immunohistochemistry; type: in vivo, mouse
Method in brief: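 Rho^P23H/+ mice received intravitreal test compound (25 or 100 pmol) in one eye and PBS in the fellow eye. Dosing was either a single injection at PND 15, with eyes enucleated at PND 33, or four weekly injections from PND 15, with enucleation at PND 46. Retinae were processed for rhodopsin immunohistochemistry and ONL nuclear counts. Age-matched Rho^+/+ mice served as normal controls.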

[5] = molecular target: T1, P23H rhodopsin (Mus musculus, UniProt P15409, P23H); experiment: Rhodopsin dot blot of NIH3T3; type: cell-based; details: NIH3T3(RHO^P23H/GFP) cells, 10 μM, 24 h, vs DMSO control
Method in brief: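 NIH3T3(RHO^P23H/GFP) cells were seeded at 2.5 × 10⁴/well in 96-well plates, attached 4 h, then given medium with 2× test compound to reach 10 μM final for 24 h. Cells were PBS-washed and lysed in RIPA with protease inhibitors plus 6 s sonication. Of each well's lysate, 90% was dotted on nitrocellulose, air-dried and probed with 0.1 μg/mL HRP-1D4. Densitometry was normalized to DMSO.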

[6] = Estimated vitreous concentration after intravitreal injection, rabbit; details: 1.76 μmol, vitreous cavity about 1.5 mL, ref [70]
[7] = tested on: RHO transcripts; experiment: qPCR of RHO transcripts in NIH3T3; type: cell-based, mouse; details: 10 μM, 24 h
Method in brief: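 NIH3T3 cells stably expressing WT or P23H rhodopsin (GFP lines) were seeded in 24-well plates at 2.5×10⁵ cells/well and cultured overnight at 37 °C, 5% CO₂. They were then exposed to test compound in culture medium for 24 h. RNA was precipitated by centrifugation at 12,000×g for 10 min at 4 °C, washed with 75% ethanol, air-dried and dissolved in nuclease-free water before qPCR.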

[8] = molecular target: T1, P23H rhodopsin; experiment: Image-based; type: cell-based
[9] = tested on: Rho^P23H/+ mice; experiment: Electroretinogram; type: in vivo, mouse
Method in brief: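 Rho^P23H/+ mice (homozygous knock-in crossed with C57BL/6J). Test compound given by intravitreal injection to one eye, PBS to the other. Dosing was a single 25 or 100 pmol at PND 15 with ERG at PND 32, or four weekly injections (PND 15, 22, 29, 36) with ERG at PND 44. Scotopic ERG used eight flashes. Photopic ERG used six flashes (0.01–30 cd·s/m²) after 5 min adaptation to 10 cd/m², on that background. Age-matched Rho^+/+ controls. Two-way ANOVA.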

[10] = molecular target: T1, P23H rhodopsin; experiment: Rhodopsin immunoblot of NIH3T3; type: cell-based; details: 10 μM MTX plus 100 nM BafA1, 24 h
Method in brief: as §1

[11] = molecular target: P23H rhodopsin fused with Renilla luciferase (Mus musculus, UniProt P15409, P23H); experiment: Rluc reporter assay in Hek293; type: cell-based; details: HEK293, read-out: Rluc assay Hek293 (RHO^P23H-Rluc) Efficacy
[12] = molecular target: T1, P23H rhodopsin; experiment: Non-radioactive pulse-chase assay in NIH3T3; type: cell-based; details: 10 μM
Method in brief: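 Non-radioactive pulse-chase. Cells (3 × 10⁵/well, 24-well) were grown overnight, starved in Met-free DMEM for 1 h, then pulsed with 50 μM L-AHA for 4 h (50 μM Met as negative control). Chase was 24 h in DMEM with 2 mM Met ± 10 μM test compound. Lysates (200 μg) were clicked with 5 μM BTN-sDIBO for 1 h at 37 °C, immunoprecipitated with 1D4, eluted at pH 2.8, dot-blotted and probed with HRP-streptavidin. Values normalized to DMSO on the same membrane; N=3, unpaired two-tailed t-test.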

[13] = tested on: rhodopsin mutants (T4R, P23H, P53R, C110Y, D190N, P267L); type: cell-based, mouse; details: U2OS cells
Method in brief: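 U2OS stable lines expressed WT or mutant mouse rhodopsin fused to Venus. Cells were transfected with pcDNA3.1 Zeo constructs, kept 48 h in DMEM/10% FBS, then selected with 400 μg/mL Zeocin. Stable cells were treated with test compound at 10 μM and immunostained for rhodopsin.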

[14] = single IVI 25 pmol at PND 15, IHC at PND 33
[15] = single IVI 100 pmol at PND 15, ERG at PND 32

SMILES: CN(Cc1cnc2nc(N)nc(N)c2n1)c1ccc(C(=O)N[C@@H](CCC(=O)O)C(=O)O)cc1 [CL-009, methotrexate]
- WT rhodopsin level under BafA1 and MTX co-treatment (immunoblot) [1]: accumulation
- Chymotrypsin-like proteasome activity [2]: did not affect
- LC3-II level in retinae compared to PBS control [3]: increase
- SQSTM1/p62 level in retinae compared to PBS control [3]: decrease
- Retinal degeneration caused by MTX ([4]; 100 pmol IVI, Rho^P23H/+ mice): did not see obvious retinal degeneration
- Nucleus number in the ONL vs PBS group, superior side ([4]; four IVIs of 25 pmol, IHC at PND 46): higher
- ONL nucleus number, either side of the retina [4, 14]: No change
- Total rhodopsin level and rhodopsin in the OS compared to PBS control, superior side [4, 14]: significant increase
- Rho protein level (Dot blot) [5]: Down
- Final concentration in vitreous [6]: about 1 mM
- Rho mRNA level (qPCR) ([7]; NIH3T3(RHO^P23H/GFP) cells, vs DMSO control): No Change
- WT and P23H rhodopsin transcripts in comparison to DMSO control ([7]; both NIH3T3(RHO^P23H/GFP) and NIH3T3(RHO^WT/GFP) cells): did not affect
- Mean intensity of P23H rhodopsin immunostaining per cell ([8]; MTX alone): reduced in an MTX dose-dependent manner
- Emax ([8]; NIH3T3, 24 h, read-out: Image-based assay NIH3T3 (RHO^P23H/GFP) Efficacy): 36%
- Multi-flash scotopic and photopic b-waves compared to PBS control group ([9]; four weekly IVIs starting at PND 15 (25 pmol per treatment), ERG at PND 44): significantly increased
- Photopic ERG responses vs PBS treated or non-treated eyes ([9]; single IVI 25 pmol at PND 15, ERG at PND 32): higher
- Multi-flash scotopic ERG a- and b-waves vs PBS or non-treated eyes [9, 15]: no effect
- Photopic ERG responses vs PBS treated or non-treated eyes [9, 15]: did not show any effects
- Ratio of scotopic and photopic b- to a-wave amplitudes ([9]; single IVI at PND 15, ERG at PND 32): not affected
- MTX induced P23H rhodopsin clearance under co-treatment with BafA1 (immunoblot) [10]: abolished
- Emax [11]: 53%
- BTN-AHA labeled P23H rhodopsin at 24 h of chase in comparison to DMSO control [12]: significantly reduced
- Rhodopsin immunofluorescence in cells expressing the P23H, C110Y, D190N and P267L mutants [13]: dose-dependent reductions
